Results from ChEMBL document CHEMBL4373711, “Development of 3,5-Dinitrophenyl-Containing 1,2,4-Triazoles and Their Trifluoromethyl Analogues as Highly Efficient Antitubercular Agents Inhibiting Decaprenylphosphoryl-β-d-ribofuranose 2'-Oxidase” (J Med Chem, 2019).
In brackets after ≈: the same amount, converted by molar mass. Activity calls are given as the source filed them. The rule behind the calls is not given here.

Legend:
[1] = test system: Lichtheimia corymbifera; assay: Antifungal activity against Lichtheimia corymbifera CCM 8077 at highest concentration measured after 24 to 48 hrs by alamar blue dye based broth microdilution assay; type: functional, organism-based
[2] = test system: Aspergillus flavus; assay: Antifungal activity against Aspergillus flavus CCM 8363 at highest concentration measured after 24 to 48 hrs by alamar blue dye based broth microdilution assay; type: functional, organism-based
[3] = test system: Candida tropicalis; assay: Antifungal activity against Candida tropicalis ATCC 750 CCM 8264 at highest concentration measured after 24 to 48 hrs by alamar blue dye based broth microdilution assay; type: functional, organism-based
[4] = test system: Pseudomonas aeruginosa; assay: Antibacterial activity against Pseudomonas aeruginosa ATCC 27853 CCM 3955 at highest concentration measured after 24 to 48 hrs by alamar blue dye based broth microdilution assay; type: functional, organism-based
[5] = test system: Trichophyton interdigitale; assay: Antifungal activity against Trichophyton interdigitale ATCC 9533 CCM 8377 at highest concentration measured after 72 to 120 hrs by alamar blue dye based broth microdilution assay; type: functional
[6] = test system: Mycobacterium tuberculosis; assay: Antimycobacterial activity against Mycobacterium tuberculosis H37Rv CNCTC My 331/88 after 21 days; type: functional; details: H37Rv CNCTC My 331/88, 504 h
How it was run: (§1)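 M. tuberculosis strains (H37Rv and clinical MDR/XDR isolates) tested by microdilution in Šula's semisynthetic medium. Compounds were dissolved in DMSO and tested at 32 to 0.03 µM in twofold steps. Inoculum was a 1.0 McFarland suspension diluted 10-3. Plates were incubated at 37 °C and read at 14 and 21 days.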

[7] = test system: Mycobacterium kansasii; assay: Antimycobacterial activity against Mycobacterium kansasii 6509/96 after 7 days; type: functional; details: 6509/96, 168 h
How it was run: (§2)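 Microdilution in Šula's semisynthetic medium; compounds in DMSO at 32–0.03 µM. Inoculum from 1.0 McFarland suspension diluted 10-4. […] Isoniazid and rifampicin as reference drugs.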

[8] = test system: Mycobacterium kansasii; assay: Antimycobacterial activity against Mycobacterium kansasii 6509/96 after 21 days; type: functional; details: 6509/96, 504 h; how it was run: as §2
[9] = test system: Mycobacterium tuberculosis; assay: Antimycobacterial activity against Mycobacterium tuberculosis H37Rv CNCTC My 331/88 after 14 days; type: functional; details: H37Rv CNCTC My 331/88, 336 h; how it was run: as §1
[10] = test system: Klebsiella pneumoniae; assay: Antibacterial activity against Klebsiella pneumoniae at highest concentration measured after 24 to 48 hrs by alamar blue dye based broth microdilution assay; type: functional, organism-based
[11] = test system: Staphylococcus aureus; assay: Antibacterial activity against Staphylococcus aureus subsp. aureus ATCC 29213 CCM 4223 at highest concentration measured after 24 to 48 hrs by alamar blue dye based broth microdilution assay; type: functional, organism-based
[12] = test system: Serratia marcescens; assay: Antibacterial activity against Serratia marcescens at highest concentration measured after 24 to 48 hrs by alamar blue dye based broth microdilution assay; type: functional, organism-based
[13] = test system: Mycobacterium kansasii; assay: Antimycobacterial activity against Mycobacterium kansasii CNCTC My 235/80 after 21 days; type: functional; details: CNCTC My 235/80, 504 h; how it was run: as §2
[14] = test system: Mycobacterium kansasii; assay: Antimycobacterial activity against Mycobacterium kansasii 6509/96 after 14 days; type: functional; details: 6509/96, 336 h; how it was run: as §2
[15] = test system: Staphylococcus aureus; assay: Antibacterial activity against methicillin-resistant Staphylococcus aureus subsp. aureus ATCC 43300 CCM 4750 at highest concentration measured after 24 to 48 hrs by alamar blue dye based broth microdilution assay; type: functional, organism-based
[16] = test system: Mycobacterium avium; assay: Antimycobacterial activity against Mycobacterium avium CNCTC My 330/88 after 21 days; type: functional; details: CNCTC My 330/88, 504 h
How it was run: (§3)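 M. avium was tested by microdilution in Šula's semisynthetic medium, with compounds dissolved in DMSO and serially diluted from 1000 down to 1. Inoculum was a 1.0 McFarland suspension diluted 10-5. Plates were incubated at 37 °C and read at 14 and 21 days. […] Isoniazid and rifampicin served as standards.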

[17] = test system: Staphylococcus epidermidis; assay: Antibacterial activity against Staphylococcus epidermidis at highest concentration measured after 24 to 48 hrs by alamar blue dye based broth microdilution assay; type: functional, organism-based
[18] = test system: Mycobacterium avium; assay: Antimycobacterial activity against Mycobacterium avium CNCTC My 330/88 after 14 days; type: functional; details: CNCTC My 330/88, 336 h; how it was run: as §3
[19] = test system: Candida parapsilosis; assay: Antifungal activity against Candida parapsilosis ATCC 22019 CCM 8260 at highest concentration measured after 24 to 48 hrs by alamar blue dye based broth microdilution assay; type: functional, organism-based
[20] = test system: Pichia kudriavzevii; assay: Antifungal activity against Candida krusei ATCC 6258 CCM8271 at highest concentration measured after 24 to 48 hrs by alamar blue dye based broth microdilution assay; type: functional, organism-based
[21] = test system: Mycobacterium kansasii; assay: Antimycobacterial activity against Mycobacterium kansasii CNCTC My 235/80 after 14 days; type: functional; details: CNCTC My 235/80, 336 h; how it was run: as §2
[22] = test system: Enterococcus faecalis; assay: Antibacterial activity against Enterococcus faecalis ATCC 29212 CCM 4224 at highest concentration measured after 24 to 48 hrs by alamar blue dye based broth microdilution assay; type: functional, organism-based
[23] = test system: Aspergillus fumigatus; assay: Antifungal activity against Aspergillus fumigatus ATCC 204305 at highest concentration measured after 24 to 48 hrs by alamar blue dye based broth microdilution assay; type: functional, organism-based
[24] = test system: Escherichia coli; assay: Antibacterial activity against Escherichia coli ATCC 25922 CCM 3954 at highest concentration measured after 24 to 48 hrs by alamar blue dye based broth microdilution assay; type: functional, organism-based
[25] = test system: Mycobacterium kansasii; assay: Antimycobacterial activity against Mycobacterium kansasii CNCTC My 235/80 after 7 days; type: functional; details: CNCTC My 235/80, 168 h; how it was run: as §2
[26] = test system: Candida albicans; assay: Antifungal activity against Candida albicans ATCC 24433 CCM 8320 at highest concentration measured after 24 to 48 hrs by alamar blue dye based broth microdilution assay; type: functional, organism-based

| SMILES | Activity [1] | Activity [2] | Activity [3] | Activity [4] | Activity [5] | MIC99 [6] | MIC99 [7] | MIC99 [8] | MIC99 [9] | Activity [10] | Activity [11] | Activity [12] | MIC99 [13] | MIC99 [14] | Activity [15] | MIC99 [16] | Activity [17] | MIC99 [18] | Activity [19] | Activity [20] | other results |
| --- | --- | --- | --- | --- | --- | --- | --- | --- | --- | --- | --- | --- | --- | --- | --- | --- | --- | --- | --- | --- | --- |
| O=[N+]([O-])c1cc(Cn2c(SCc3ccc(Cl)c(Cl)c3)nnc2-c2ccccc2)cc([N+](=O)[O-])c1 | inactive | inactive | inactive | inactive | inactive | 16 µM (≈ 8.26 µg/mL) | 8 µM (≈ 4.13 µg/mL) | 16 µM (≈ 8.26 µg/mL) | 8 µM (≈ 4.13 µg/mL) | inactive | inactive | inactive | 16 µM (≈ 8.26 µg/mL) | 16 µM (≈ 8.26 µg/mL) | inactive | 250 µM (≈ 129 µg/mL) | inactive | 250 µM (≈ 129 µg/mL) | inactive | inactive | MIC99 [21]: 8 µM (≈ 4.13 µg/mL); Activity [22]: inactive; Activity [23]: inactive; Activity [24]: inactive; MIC99 [25]: 4 µM (≈ 2.07 µg/mL); Activity [26]: inactive |
| O=[N+]([O-])c1cc(-c2nnc(SCc3ccccc3)n2Cc2ccc(Cl)cc2Cl)cc([N+](=O)[O-])c1 | inactive | inactive | inactive | inactive | inactive | 2 µM (≈ 1.03 µg/mL) | 4 µM (≈ 2.07 µg/mL) | 4 µM (≈ 2.07 µg/mL) | 2 µM (≈ 1.03 µg/mL) | inactive | inactive | inactive | 4 µM (≈ 2.07 µg/mL) | 4 µM (≈ 2.07 µg/mL) | inactive | 16 µM (≈ 8.26 µg/mL) | inactive | 16 µM (≈ 8.26 µg/mL) | inactive | inactive | MIC99 [21]: 4 µM (≈ 2.07 µg/mL); Activity [22]: inactive; Activity [23]: inactive; Activity [24]: inactive; MIC99 [25]: 2 µM (≈ 1.03 µg/mL); Activity [26]: inactive |
| CCCCCCCCCCCc1nnc(SCc2cc([N+](=O)[O-])cc([N+](=O)[O-])c2)n1Cc1ccccc1 | inactive | inactive | inactive | inactive | inactive | 4 µM (≈ 2.1 µg/mL) | 2 µM (≈ 1.05 µg/mL) | 8 µM (≈ 4.21 µg/mL) | 4 µM (≈ 2.1 µg/mL) | inactive | inactive | inactive | 4 µM (≈ 2.1 µg/mL) | 4 µM (≈ 2.1 µg/mL) | inactive | 250 µM (≈ 131 µg/mL) | inactive | 250 µM (≈ 131 µg/mL) | inactive | inactive | MIC99 [21]: 4 µM (≈ 2.1 µg/mL); Activity [22]: inactive; Activity [23]: inactive; Activity [24]: inactive; MIC99 [25]: 2 µM (≈ 1.05 µg/mL); Activity [26]: inactive |
| O=[N+]([O-])c1cc(CSc2nnc(-c3ccccc3)n2Cc2ccccc2)cc(C(F)(F)F)c1 | inactive | inactive | inactive | inactive | inactive | 32 µM (≈ 15.1 µg/mL) | > 32 µM | > 32 µM | 16 µM (≈ 7.53 µg/mL) | inactive | inactive | inactive | > 32 µM | > 32 µM | inactive | 250 µM (≈ 118 µg/mL) | inactive | 250 µM (≈ 118 µg/mL) | inactive | inactive | MIC99 [21]: > 32 µM; Activity [22]: inactive; Activity [23]: inactive; Activity [24]: inactive; MIC99 [25]: > 32 µM; Activity [26]: inactive |
